Reference: ChEMBL document CHEMBL1154595, “Discovery of selective nonpeptidergic neuropeptide FF2 receptor agonists” (J Med Chem, 2009)
Calls of active or inactive are those of the source.

Tests used:
[1] = target: T1, Neuropeptide FF receptor 2 (Homo sapiens, UniProt Q9Y5X5); assay: Agonist activity at human NPFF2 receptor expressed in cells assessed as beta-galactosidase levels after 5 days; format: functional, cell-based
Method in brief: (§1)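 Functional R-SAT assay at human NPFF1 and NPFF2 receptors in agonist mode. Dose-response curves were built from seven concentrations, each tested in triplicate. Values are mean ± SEM of at least three independent experiments.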

[2] = target: T2, Neuropeptide FF receptor 1 (Homo sapiens, UniProt Q9GZQ6); assay: Agonist activity at human NPFF1 receptor expressed in cells assessed as beta-galactosidase levels after 5 days; format: functional, cell-based; method in brief: as §1
[3] = target: T1, Neuropeptide FF receptor 2; assay: Agonist activity at human NPFF2 receptor expressed in cells assessed as beta-galactosidase levels at […] after 5 days; format: functional, cell-based
[4] = target: T2, Neuropeptide FF receptor 1; assay: Agonist activity at human NPFF1 receptor expressed in cells assessed as beta-galactosidase levels at […] after 5 days; format: functional, cell-based
Rattus norvegicus [5] = species on record: Rattus norvegicus; assay: Antiallodynic activity in Sprague-Dawley rat Kim-Chung model of neuropathic pain assessed mechanical-stimuli induced paw withdrawal threshold in presence of […]-antagonist dansyl-PQR-amide; format: functional, organism-based
Method in brief: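 Rats with spinal nerve ligation, plus sham-operated rats. Tactile allodynia was scored as a significant reduction in paw withdrawal threshold. The selective NPFF1 antagonist dansylPQRamide was given at 30 mg/kg ip alongside the test agonist, with systemic dosing.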

Rattus norvegicus [6] = species on record: Rattus norvegicus; assay: Antiallodynic activity in Sprague-Dawley rat Kim-Chung model of neuropathic pain assessed mechanical-stimuli induced paw withdrawal threshold; format: functional, organism-based
Method in brief: (§2)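 Rats underwent spinal nerve ligation (SNL), with sham-operated rats also used. Tactile allodynia was defined as a significant reduction in paw withdrawal threshold to mechanical stimuli.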

[7] = target: T1, Neuropeptide FF receptor 2; assay: Agonist activity at human NPFF2 receptor expressed in HEK293T cells assessed as inhibition of PGE2-induced cAMP release; conditions: HEK-293T
[8] = target: T2, Neuropeptide FF receptor 1; assay: Agonist activity at human NPFF1 receptor expressed in HEK293T cells assessed as inhibition of PGE2-induced cAMP release; design: Activity: scale not given: the % may be the effect or the level left; conditions: HEK-293T
[9] = Oral bioavailability in Sprague-Dawley rat; format: ADME, organism-based; conditions: in vivo
[10] = Distribution coefficient, log D of the compound; format: physicochemical; conditions: octanol/water
[11] = Lipophilicity, log P of the compound; format: physicochemical; conditions: octanol/water
[12] = Half life in Sprague-Dawley rat; format: ADME, organism-based; conditions: in vivo
[13] = Dissociation constant, pKa of the compound; format: physicochemical
[14] = Clearance in rat liver microsomes; format: ADME, Microsome
Method in brief: (§3)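 Stability was measured in human and in rat liver microsomes. Clearance is reported in μL/(min·mg) and related to liver blood flow.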

[15] = Clearance in human liver microsomes; format: ADME, Microsome; method in brief: as §3
Rattus norvegicus [16] = assay: Antiallodynic activity in Sprague-Dawley rat Kim-Chung model of neuropathic pain assessed mechanical-stimuli induced paw withdrawal threshold at 30 mg/kg; format: functional, organism-based; design: dose 30 mg/kg; method in brief: as §2
Rattus norvegicus [17] = assay: Antiinflammatory activity in ip dosed Sprague-Dawley rat assessed as inhibition of carrageenan-induced thermal hypersensitivity by hotplate test; format: functional, organism-based
Method in brief: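 Acute inflammatory pain was produced in rats by carrageenan. Thermal hypersensitivity was measured by hot plate test on a metal plate held at 52 °C.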

Rattus norvegicus [18] = assay: Antiinflammatory activity in ip dosed Sprague-Dawley rat assessed as inhibition of carrageenan-induced paw edema; format: functional, organism-based
[19] = Activity at alpha-adrenergic receptor
Rattus norvegicus [20] = assay: Antiallodynic activity in Sprague-Dawley rat Kim-Chung model of neuropathic pain assessed mechanical-stimuli induced paw withdrawal threshold at 10 mg/kg; format: functional, organism-based; design: dose 10 mg/kg; method in brief: as §2
[21] = target: T2, Neuropeptide FF receptor 1; assay: Antagonist activity at human NPFF1 receptor expressed in HEK293T cells assessed as inhibition of PGE2-induced cAMP release; format: functional, cell-based; conditions: HEK-293T

T2 sequence (Q9GZQ6 whole entry): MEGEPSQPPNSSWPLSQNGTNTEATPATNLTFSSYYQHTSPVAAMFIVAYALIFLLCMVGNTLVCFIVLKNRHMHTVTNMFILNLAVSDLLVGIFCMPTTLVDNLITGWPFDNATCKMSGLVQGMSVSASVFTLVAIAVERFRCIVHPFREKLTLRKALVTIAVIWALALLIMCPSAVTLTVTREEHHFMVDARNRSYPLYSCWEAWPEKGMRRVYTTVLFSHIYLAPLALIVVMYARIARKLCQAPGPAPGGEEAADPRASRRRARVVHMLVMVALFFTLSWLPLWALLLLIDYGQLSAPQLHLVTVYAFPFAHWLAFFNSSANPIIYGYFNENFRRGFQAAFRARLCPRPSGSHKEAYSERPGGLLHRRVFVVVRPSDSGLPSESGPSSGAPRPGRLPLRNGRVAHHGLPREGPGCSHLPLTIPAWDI
T1 sequence (Q9Y5X5 whole entry): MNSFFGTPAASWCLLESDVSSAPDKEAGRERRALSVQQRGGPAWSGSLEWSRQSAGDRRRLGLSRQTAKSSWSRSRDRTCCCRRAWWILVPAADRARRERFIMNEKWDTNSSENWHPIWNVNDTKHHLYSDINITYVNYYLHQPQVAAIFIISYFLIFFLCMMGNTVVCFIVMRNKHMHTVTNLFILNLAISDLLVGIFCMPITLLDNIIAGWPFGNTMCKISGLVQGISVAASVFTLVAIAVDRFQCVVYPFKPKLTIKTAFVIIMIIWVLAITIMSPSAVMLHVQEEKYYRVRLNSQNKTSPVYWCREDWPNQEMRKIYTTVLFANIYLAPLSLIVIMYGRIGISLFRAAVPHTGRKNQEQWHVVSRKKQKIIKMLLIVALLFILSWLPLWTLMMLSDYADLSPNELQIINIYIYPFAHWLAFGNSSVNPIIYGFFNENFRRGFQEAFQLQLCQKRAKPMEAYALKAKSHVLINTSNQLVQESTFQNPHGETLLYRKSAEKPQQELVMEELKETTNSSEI

SMILES	EC50 [1] [nM]	EC50 [2] [nM]	Efficacy [3] [%]	Efficacy [4]	further results
N=C(N)N/N=C(\c1ccccc1)c1ccc(Cl)c(Cl)c1	794	794	63	46%	
Cc1ccccc1-c1ccc(/C=N/NC(=N)N)o1	100	79.4	90	55%	
N=C(N)N/N=C/c1ccc(-c2ccccc2C(F)(F)F)s1	158	126	55	44%	
CN(C)c1cccc2c(S(=O)(=O)N3CCC[C@H]3C(=O)N[C@@H](CCC(N)=O)C(=O)N[C@@H](CCCNC(=N)N)C(N)=O)cccc12					Activity (Rattus norvegicus [5]): Active
N=C(N)N/N=C/c1ccc(-c2ccccc2C(F)(F)F)o1	100	39.8	73	55%	Activity (Rattus norvegicus [6]): inactive; Efficacy [7]: 114%; Efficacy [8]: 93%
CC(C)c1ccccc1-c1ccc(/C=N/NC(=N)N)o1	200	158	70	62%	
Cn1c(/C=N/NC(=N)N)ccc1-c1ccccc1C(F)(F)F	126	316	72	36%	
NC(N)=N/N=C/c1ccc(Cl)c(Cl)c1	1000				bioavailability [9]: 43%; logD [10]: 1.8; logP [11]: 2.8; half-life [12]: 2.5 h; pKa [13]: 8.4; microsomal CLint [14]: 18 µL/min/mg; microsomal CLint [15]: 26 µL/min/mg
N=C(N)N/N=C/c1ccc(Br)c(Br)c1			90	inactive	
C/C(=N\NC(=N)N)c1ccc(Cl)c(C(F)(F)F)c1	398		66	inactive	
C/C(=N\N=C(N)N)c1ccc(Cl)c(Cl)c1	501		64	inactive	
N=C(N)N/N=C/c1c(Cl)cccc1Cl					Activity [3]: inactive; Activity [4]: inactive
CCCCCNC(=N)N/N=C/c1c[nH]c2ccc(OC)cc12					Activity [3]: inactive; Activity [4]: inactive
N=C(N)N/N=C/c1ccc(Cl)c(C(F)(F)F)c1		> 3160	114	46%	Activity (Rattus norvegicus [16]): Active; Activity (Rattus norvegicus [17]): Dose-dependent effect; Efficacy [7]: 89%; Activity [8]: 42%; Activity (Rattus norvegicus [18]): inactive
N=C(N)N/N=C/c1ccc(Cl)c(Cl)c1			68	18%	Activity (Rattus norvegicus [17]): Dose-dependent effect; Activity [19]: inactive; Activity (Rattus norvegicus [18]): inactive; Activity (Rattus norvegicus [20]): Active; Activity [21]: inactive
